The target of data set [1] is Phosphatidylinositol 4,5-bisphosphate 3-kinase catalytic subunit alpha isoform (Homo sapiens, UniProt P42336). Put plainly: Inhibition of PI3Kalpha by continuous read time resolved fluorescence resonance energy transfer displacement assay.
In data set [2] the target is T1, Phosphatidylinositol 4,5-bisphosphate 3-kinase catalytic subunit beta isoform (Homo sapiens, UniProt P42338). Put plainly: Inhibition of PI3Kbeta by continuous read time resolved fluorescence resonance energy transfer displacement assay.
Data set [3] addresses Phosphatidylinositol 4,5-bisphosphate 3-kinase catalytic subunit gamma isoform (Homo sapiens, UniProt P48736). Put plainly: Inhibition of PI3Kgamma by continuous read time resolved fluorescence resonance energy transfer displacement assay.
In data set [4] the target is T2, Phosphatidylinositol 4,5-bisphosphate 3-kinase catalytic subunit delta isoform (Homo sapiens, UniProt O00329).
T2 sequence (O00329 whole entry): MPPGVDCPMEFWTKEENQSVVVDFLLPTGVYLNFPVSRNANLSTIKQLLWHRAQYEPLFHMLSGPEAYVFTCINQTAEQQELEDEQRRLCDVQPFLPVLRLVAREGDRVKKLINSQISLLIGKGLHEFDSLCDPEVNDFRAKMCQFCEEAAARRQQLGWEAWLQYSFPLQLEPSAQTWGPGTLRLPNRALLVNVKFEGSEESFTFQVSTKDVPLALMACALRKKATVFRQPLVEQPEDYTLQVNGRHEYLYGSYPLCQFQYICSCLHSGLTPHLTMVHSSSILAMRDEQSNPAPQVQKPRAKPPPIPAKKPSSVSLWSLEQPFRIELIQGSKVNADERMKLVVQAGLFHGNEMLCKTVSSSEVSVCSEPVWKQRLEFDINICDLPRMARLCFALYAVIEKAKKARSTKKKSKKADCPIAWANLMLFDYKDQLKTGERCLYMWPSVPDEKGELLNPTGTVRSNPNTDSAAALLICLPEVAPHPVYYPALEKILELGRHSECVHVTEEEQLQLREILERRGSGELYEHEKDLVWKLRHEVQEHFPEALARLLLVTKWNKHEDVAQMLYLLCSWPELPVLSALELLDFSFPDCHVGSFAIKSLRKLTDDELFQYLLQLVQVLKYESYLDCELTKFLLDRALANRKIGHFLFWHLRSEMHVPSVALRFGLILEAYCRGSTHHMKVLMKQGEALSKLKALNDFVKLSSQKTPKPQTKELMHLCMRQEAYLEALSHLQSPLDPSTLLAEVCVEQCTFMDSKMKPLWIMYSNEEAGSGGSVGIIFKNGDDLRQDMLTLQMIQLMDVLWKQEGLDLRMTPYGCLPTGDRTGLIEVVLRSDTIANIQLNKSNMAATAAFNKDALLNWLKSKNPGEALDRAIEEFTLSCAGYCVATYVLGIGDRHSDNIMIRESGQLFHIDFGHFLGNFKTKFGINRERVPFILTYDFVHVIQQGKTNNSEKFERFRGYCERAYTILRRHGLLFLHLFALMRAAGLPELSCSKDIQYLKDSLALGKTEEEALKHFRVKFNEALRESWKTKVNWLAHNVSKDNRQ
Put plainly: Inhibition of PI3Kdelta by continuous read time resolved fluorescence resonance energy transfer displacement assay.

Data set [5] in a line: Selectivity ratio of IC50 for PI3Kdelta to IC50 for PI3Kbeta.
The target of data set [6] is T1, Phosphatidylinositol 4,5-bisphosphate 3-kinase catalytic subunit beta isoform. Put plainly: Inhibition of PI3K beta-mediated AKT phosphorylation at serine 473 in PTEN deficient human MDA-MB-468 cells after 30 mins. In kind it is cell-based. The procedure, abridged:
(§1)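 Breast cancer cells plated and held about 16–20 h, then exposed to compound for 30 min at 0.15% final DMSO. After a Tris wash, cells were lysed in buffer with protease and phosphatase inhibitors. Ser473-pAKT and total AKT were measured by MSD duplex immunoassay, normalised to total AKT (pAKT + AKT signal), and expressed as percent of DMSO control. IC50 from concentration-response fits; means of at least 2 experiments.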

The next data set relates to MDA-MB-468. Description: Cytotoxicity against PTEN deficient human MDA-MB-468 cells after 6 days by alamar blue assay. In kind it is functional, cell-based. The procedure, abridged: (§2)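 Cells were grown anchorage-independently: a 0.6% agar/medium + 10% FBS bottom layer, cells in 0.3% agar/medium + 10% FBS, and medium + 10% FBS on top. After 16–20 h they were dosed (0.15% final DMSO) for 6 days, with a baseline plate read at dosing. Alamar Blue was added for 6 h and read as fluorescence (ex 530/em 590 nm). Signal from 0.3% Brij 35 background wells was subtracted, values were expressed as % of DMSO control, and fitted with a 4-parameter logistic.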

Data set [7] is described as follows: Clearance in rat at 0.25 mg/kg, iv. Type of data set: ADME, organism-based. More on the design: dose 0.25 mg/kg, route intravenous. Particulars: in vivo; call rule not given here. The procedure, abridged: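 Rats given a single IV dose at 0.25 mg/kg, formulated in 1% DMSO with 20% Encapsin in saline. Clearance was calculated after IV administration. Reported values are means of at least 2 experiments.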

Data set [8] deals with Serine/threonine-protein kinase mTOR (Homo sapiens, UniProt P42345). Put plainly: Inhibition of mTOR.
Data set [9] is described as follows: Inhibition of DNA-PK.
Data set [10] concerns the target T1, Phosphatidylinositol 4,5-bisphosphate 3-kinase catalytic subunit beta isoform. Put plainly: Inhibition of PI3K beta-mediated AKT phosphorylation at serine 473 in PTEN wild type human HCC1954 cells. Type of data set: cell-based. In a few lines:
as §1

The subject of the next data set is HCC1954. Put plainly: Cytotoxicity against PTEN wild type human HCC1954 cells after 6 days by alamar blue assay. Particulars: HCC1954, 144 h. In kind it is functional, cell-based. In a few lines:
as §2
(Resazurin is reduced to fluorescent resorufin, in cell work by metabolically active cells.)

The mark [11] stands for this setting: Homo sapiens, MDA-MB-468, 144 h, read-out: EC50.

Structures are written as SMILES.

T1 sequence (P42338 whole entry, canonical isoform): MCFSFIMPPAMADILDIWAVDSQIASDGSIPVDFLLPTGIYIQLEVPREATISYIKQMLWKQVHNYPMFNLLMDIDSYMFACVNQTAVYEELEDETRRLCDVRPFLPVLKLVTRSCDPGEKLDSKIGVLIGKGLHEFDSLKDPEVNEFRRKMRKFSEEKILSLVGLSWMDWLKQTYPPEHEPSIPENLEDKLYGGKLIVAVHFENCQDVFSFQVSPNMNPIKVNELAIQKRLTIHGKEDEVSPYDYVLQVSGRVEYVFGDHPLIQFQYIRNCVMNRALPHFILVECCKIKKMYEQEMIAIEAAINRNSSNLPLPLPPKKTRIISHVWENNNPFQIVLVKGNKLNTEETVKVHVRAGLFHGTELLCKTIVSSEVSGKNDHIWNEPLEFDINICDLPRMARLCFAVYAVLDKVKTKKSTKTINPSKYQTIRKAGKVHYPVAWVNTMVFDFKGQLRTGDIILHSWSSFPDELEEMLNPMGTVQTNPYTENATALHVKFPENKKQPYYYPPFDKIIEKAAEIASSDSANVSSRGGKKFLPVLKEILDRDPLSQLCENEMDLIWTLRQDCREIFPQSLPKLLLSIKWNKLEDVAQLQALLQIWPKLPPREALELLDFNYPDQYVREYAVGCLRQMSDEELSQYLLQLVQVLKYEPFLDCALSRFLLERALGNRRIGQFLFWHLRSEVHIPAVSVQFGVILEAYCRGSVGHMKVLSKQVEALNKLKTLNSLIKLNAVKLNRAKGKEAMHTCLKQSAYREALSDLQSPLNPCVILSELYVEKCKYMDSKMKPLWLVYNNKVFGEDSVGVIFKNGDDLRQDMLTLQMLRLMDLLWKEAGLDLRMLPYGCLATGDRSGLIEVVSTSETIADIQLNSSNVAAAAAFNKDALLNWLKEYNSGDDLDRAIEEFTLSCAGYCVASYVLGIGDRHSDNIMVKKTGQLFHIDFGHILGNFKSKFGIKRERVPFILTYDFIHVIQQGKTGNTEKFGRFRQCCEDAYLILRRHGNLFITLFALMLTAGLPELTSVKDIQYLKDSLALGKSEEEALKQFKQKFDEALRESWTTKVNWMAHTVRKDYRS
Phosphatidylinositol 4,5-bisphosphate 3-kinase catalytic subunit alpha isoform, sequence (P42336 whole entry, canonical isoform): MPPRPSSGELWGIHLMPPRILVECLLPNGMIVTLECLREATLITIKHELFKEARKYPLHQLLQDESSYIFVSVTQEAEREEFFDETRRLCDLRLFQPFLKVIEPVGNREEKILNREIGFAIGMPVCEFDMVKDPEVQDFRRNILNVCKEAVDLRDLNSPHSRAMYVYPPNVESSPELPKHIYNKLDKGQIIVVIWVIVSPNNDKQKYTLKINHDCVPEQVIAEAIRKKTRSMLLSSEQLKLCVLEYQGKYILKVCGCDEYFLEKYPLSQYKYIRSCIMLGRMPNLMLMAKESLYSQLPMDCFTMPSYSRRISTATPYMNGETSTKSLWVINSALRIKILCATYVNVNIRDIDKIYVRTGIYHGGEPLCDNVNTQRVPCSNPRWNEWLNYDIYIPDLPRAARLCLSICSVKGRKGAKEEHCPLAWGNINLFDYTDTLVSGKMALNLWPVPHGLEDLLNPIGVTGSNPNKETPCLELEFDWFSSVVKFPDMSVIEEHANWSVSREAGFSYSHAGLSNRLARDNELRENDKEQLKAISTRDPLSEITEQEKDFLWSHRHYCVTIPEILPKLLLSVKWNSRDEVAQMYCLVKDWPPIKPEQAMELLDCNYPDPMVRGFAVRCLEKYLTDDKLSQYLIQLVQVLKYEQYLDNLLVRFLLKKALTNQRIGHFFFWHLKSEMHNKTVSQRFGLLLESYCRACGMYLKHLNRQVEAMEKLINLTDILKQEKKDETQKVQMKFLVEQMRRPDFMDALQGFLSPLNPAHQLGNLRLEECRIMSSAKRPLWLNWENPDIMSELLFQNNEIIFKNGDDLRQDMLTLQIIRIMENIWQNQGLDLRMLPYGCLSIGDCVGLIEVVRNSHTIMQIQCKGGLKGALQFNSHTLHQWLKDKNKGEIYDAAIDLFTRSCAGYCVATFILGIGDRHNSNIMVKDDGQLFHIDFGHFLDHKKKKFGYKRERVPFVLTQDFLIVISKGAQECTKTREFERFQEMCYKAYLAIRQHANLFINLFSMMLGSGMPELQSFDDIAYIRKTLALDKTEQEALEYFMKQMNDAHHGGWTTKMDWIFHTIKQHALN
Phosphatidylinositol 4,5-bisphosphate 3-kinase catalytic subunit gamma isoform, sequence (P48736 whole entry, canonical isoform): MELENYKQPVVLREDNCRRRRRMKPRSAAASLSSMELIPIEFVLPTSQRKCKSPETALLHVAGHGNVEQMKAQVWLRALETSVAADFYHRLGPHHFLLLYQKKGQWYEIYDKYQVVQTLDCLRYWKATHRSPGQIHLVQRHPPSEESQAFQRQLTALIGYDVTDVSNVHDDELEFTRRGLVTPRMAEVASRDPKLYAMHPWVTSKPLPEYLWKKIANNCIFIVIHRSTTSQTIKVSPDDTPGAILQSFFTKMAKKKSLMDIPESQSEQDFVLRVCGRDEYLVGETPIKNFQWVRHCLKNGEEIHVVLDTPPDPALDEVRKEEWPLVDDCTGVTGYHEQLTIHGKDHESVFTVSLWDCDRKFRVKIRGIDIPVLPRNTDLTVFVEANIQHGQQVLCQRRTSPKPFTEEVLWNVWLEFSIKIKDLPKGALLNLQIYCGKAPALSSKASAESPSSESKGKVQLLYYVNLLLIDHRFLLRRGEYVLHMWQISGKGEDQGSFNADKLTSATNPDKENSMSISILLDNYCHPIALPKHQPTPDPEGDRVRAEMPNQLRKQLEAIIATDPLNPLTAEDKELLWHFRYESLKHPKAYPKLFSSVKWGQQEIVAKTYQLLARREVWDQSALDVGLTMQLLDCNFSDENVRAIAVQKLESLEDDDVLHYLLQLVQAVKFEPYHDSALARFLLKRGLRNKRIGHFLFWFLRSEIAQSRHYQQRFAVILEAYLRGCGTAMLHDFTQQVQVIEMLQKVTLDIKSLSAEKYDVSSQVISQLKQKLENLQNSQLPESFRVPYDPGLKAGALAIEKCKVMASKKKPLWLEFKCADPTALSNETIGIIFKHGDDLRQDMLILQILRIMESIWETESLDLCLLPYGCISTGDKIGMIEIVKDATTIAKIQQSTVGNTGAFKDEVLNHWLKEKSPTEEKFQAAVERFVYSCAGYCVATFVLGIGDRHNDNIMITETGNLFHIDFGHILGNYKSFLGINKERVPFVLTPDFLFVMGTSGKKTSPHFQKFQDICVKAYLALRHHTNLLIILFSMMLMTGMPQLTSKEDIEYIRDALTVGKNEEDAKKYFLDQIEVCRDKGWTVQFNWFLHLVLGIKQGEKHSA

On to `O=c1cc(N2CCOCC2)nc2n(Cc3cccc(Cl)c3Cl)c(C3CC3)nn12`, for which the concentration for half-maximal inhibition (IC50) (commonly the midpoint of a concentration-inhibition curve) in [1] came to 2500 nM; in data set [2], 2.5 nM; in data set [3] it was 2500 nM; in data set [4] it was 130 nM; in [6], 20 nM. Also, the Ratio IC50 in data set [5] came out at 52. Also, the EC50 (usually the concentration giving half of the maximal effect) with MDA-MB-468 (setting [11]) came out at 260 nM.
As for `Cc1c(Cn2c(C)nn3c(=O)cc(N4CCOC(C)C4)nc23)cccc1C(F)(F)F` (single isomer, unassigned; enantiomer 1) [listing 1 of 2 here], in data set [5], the Ratio IC50 is 6.
The same measure, in the same setting: to `Cc1c(Cn2c(C)nn3c(=O)cc(N4CCOC(C)C4)nc23)cccc1C(F)(F)F` (racemic) [listing 1 of 2 here] belongs 6.
Regarding `CSc1nn2c(=O)cc(N3CCOC(C)C3)nc2n1Cc1cccc(C(F)(F)F)c1C` (stereo not drawn), the IC50 came out at 1300 nM in data set [1], 1 nM in data set [2], 200 nM in data set [3] and 25 nM in [4]. Besides, the Ratio IC50 in data set [5] was 6.
On to `Cc1c(Cn2c(C)nn3c(=O)cc(N4CCOCC4)nc23)cccc1C(F)(F)F`, for which the 50% inhibitory concentration (IC50) in [1] was 630 nM; in [2] it was 0.6 nM; in data set [3] it was 790 nM; in data set [4], 20 nM; in [6] it was 1.5 nM. For the same compound, the Ratio IC50 in [5] worked out at 6. Also, the EC50 in the data set on MDA-MB-468 (setting [11]) was 110 nM. Moreover, in [7], the clearance – broadly, the rate of elimination divided by the concentration – is 130 mL/min/kg.
`Cc1c(Cn2c(C)nn3c(=O)cc(N4CCOC(C)C4)nc23)cccc1C(F)(F)F` (single isomer, unassigned; enantiomer 1) [listing 2 of 2 here]: the half-inhibitory concentration (IC50) in [1] was determined as 1600 nM; in data set [2] it was 3.1 nM; in data set [3] it was 790 nM; in data set [4] it was 63 nM; in data set [6], 7.9 nM. Also, in the data set on MDA-MB-468 (mda-mb-468, read-out: EC50), the EC50 was determined as 310 nM.
As to `Cc1c(Cn2c(C)cn3c(=O)cc(N4CCOCC4)nc23)cccc1C(F)(F)F`, the concentration for half-maximal inhibition (IC50) is 1.3 nM in data set [2]; 7.9 nM in [4]; 32000 nM in data set [8]; 800 nM in data set [9]; over 29000 nM in [10]. This compound also had a 50% effective concentration (EC50) in the data set with HCC1954 of 9700 nM.
Turning to `CSc1nn2c(=O)cc(N3CCOCC3)nc2n1Cc1cccc(Cl)c1Cl`, the concentration for half-maximal inhibition (IC50) came out at 1600 nM in data set [1]; 1.6 nM in [2]; 500 nM in data set [3]; 31 nM in [4]; 13 nM in [6]. In addition, the Ratio IC50 in data set [5] was 19. Besides, in the data set on MDA-MB-468 (setting [11]), the EC50 is 240 nM.
Consider `Cc1nn2c(=O)cc(N3CCOC(C)C3)nc2n1Cc1cccc(Cl)c1Cl` (stereo in doubt; 6) [listing 1 of 2 here], for which the Ratio IC50 in data set [5] is 20.
On to `Cc1nn2c(=O)cc(N3CCOC(C)C3)nc2n1Cc1cccc(Cl)c1Cl` (stereo in doubt; 6) [listing 2 of 2 here], for which the concentration for half-maximal inhibition (IC50) in data set [1] was 2500 nM; in [2] it was 25 nM; in data set [3], 7900 nM; in data set [4], 500 nM.
As to `Cc1c(Cn2c(C)nn3c(=O)cc(N4CCOC(C)C4)nc23)cccc1C(F)(F)F` (single isomer, unassigned; enantiomer 2) [listing 1 of 2 here], the Ratio IC50 in data set [5] was over 10.
For `Cc1c(Cn2c(C)nn3c(=O)cc(N4CCOC(C)C4)nc23)cccc1C(F)(F)F` (racemic) [listing 2 of 2 here], the IC50 in [1] is 400 nM; in data set [2], 1.3 nM; in [3] it was 160 nM; in [4] it was 10 nM; in data set [6], 2.7 nM. Further, the 50% effective concentration (EC50) in the data set with MDA-MB-468 (mda-mb-468, read-out: EC50) stood at 55 nM.
As for `Cc1c(Cn2c(C)nn3c(=O)cc(N4CCOC(C)C4)nc23)cccc1C(F)(F)F` (single isomer, unassigned; enantiomer 2) [listing 2 of 2 here], the half-inhibitory concentration (IC50) in data set [1] came out at 320 nM; in data set [2], 0.3 nM; in [3], 60 nM; in data set [4], 4 nM; in data set [6] it was 0.5 nM; in data set [8], 6300 nM. In addition, the half-inhibitory concentration (IC50) in [9] worked out at 160 nM; in [10] it was 2500 nM. Besides, the EC50 in the data set with MDA-MB-468 (mda-mb-468, read-out: EC50) stood at 13 nM; in the data set on HCC1954 it was 2200 nM.
For `Cc1nn2c(=O)cc(N3CCOC(C)C3)nc2n1Cc1cccc(Cl)c1Cl` (racemic), the IC50 in data set [1] was found to be 320 nM; in data set [2] it was 2 nM; in [3] it was 250 nM; in [4], 25 nM.
`Cc1nn2c(=O)cc(N3CCOCC3)nc2n1Cc1cccc(Cl)c1Cl`: the IC50 in [1] amounted to 630 nM; in data set [2], 1.3 nM; in data set [3], 500 nM; in data set [4], 50 nM; in data set [6], 34 nM. Further, the Ratio IC50 in [5] is 6. The EC50 with MDA-MB-468 (setting [11]) worked out at 170 nM.
As for `CSc1nn2c(=O)cc(N3CCOCC3)nc2n1Cc1cccc(C(F)(F)F)c1C`, the IC50 in data set [1] was 320 nM; in data set [2] it was 0.4 nM; in data set [3], 1300 nM; in data set [4], 25 nM; in data set [6], 5.1 nM. In data set [5], the Ratio IC50 was 6. Moreover, in the data set with MDA-MB-468 (mda-mb-468), the 50% effective concentration (EC50) entry is recorded as “Not Active”.
Turning to `Cc1c(Cn2c(C)nn3c(=O)nc(N4CCOCC4)cc23)cccc1C(F)(F)F`, the values for the IC50 in [2] and in data set [6] were 2 nM and 92 nM, respectively. For the same compound, the EC50 in the data set with MDA-MB-468 (setting [11]) stood at 210 nM. The compound further came in with a clearance in data set [7] of 83 mL/min/kg.
In the case of `Cc1nn2c(=O)cc(N3CCOC(C)C3)nc2n1Cc1cccc(Cl)c1Cl` (single isomer, unassigned; enantiomer 2), the half-inhibitory concentration (IC50) amounted to 1000 nM in data set [1]; 1.3 nM in [2]; 500 nM in [3]; 40 nM in data set [4]; 3.4 nM in [6]. Besides, the EC50 with MDA-MB-468 (setting [11]) came to 110 nM.
Turning to `CSc1nn2c(=O)cc(-c3ccncc3)nc2n1Cc1cccc(Cl)c1Cl`, the concentration for half-maximal inhibition (IC50) in data set [1] worked out at 400 nM; in data set [2], 13 nM; in data set [3] it was 2000 nM; in data set [4] it was 79 nM. Further, the Ratio IC50 in [5] came to 6.
For `Cc1c(Cn2c(C3CC3)nn3c(=O)cc(N4CCOCC4)nc23)cccc1C(F)(F)F`, the IC50 in data set [1] amounted to 2500 nM; in data set [2] it was 1.3 nM; in data set [3] it was 1600 nM; in data set [4], 40 nM; in data set [6], 4.1 nM. In [5], the Ratio IC50 came to 6. Also, the EC50 in the data set with MDA-MB-468 (setting [11]) was 40 nM.

The record behind these values is ChEMBL document CHEMBL2016550, “Synthesis and structure-activity relationships of 1,2,4-triazolo[1,5-a]pyrimidin-7(3H)-ones as novel series of potent β isoform selective phosphatidylinositol 3-kinase inhibitors” (Bioorg Med Chem Lett, 2012).
